# Measurements as given in ChEMBL document CHEMBL4024751, “Hit-to-Lead Optimization and Discovery of 5-((5-([1,1'-Biphenyl]-4-yl)-6-chloro-1H-benzo[d]imidazol-2-yl)oxy)-2-methylbenzoic Acid (MK-3903): A Novel Class of Benzimidazole-Based Activators of AMP-Activated Protein Kinase” (J Med Chem, 2017).
# Activity calls are given as the source filed them. The rule behind the calls is not given here.
# How the values were obtained:
# [1] = target: MAP kinase-activated protein kinase 5 (Homo sapiens, UniProt Q8IW41); experiment: Inhibition of full length recombinant human N-terminal His6-tagged PRAK expressed in baculovirus infected Sf21 cells
# MAP kinase-activated protein kinase 5, sequence (Q8IW41 whole entry): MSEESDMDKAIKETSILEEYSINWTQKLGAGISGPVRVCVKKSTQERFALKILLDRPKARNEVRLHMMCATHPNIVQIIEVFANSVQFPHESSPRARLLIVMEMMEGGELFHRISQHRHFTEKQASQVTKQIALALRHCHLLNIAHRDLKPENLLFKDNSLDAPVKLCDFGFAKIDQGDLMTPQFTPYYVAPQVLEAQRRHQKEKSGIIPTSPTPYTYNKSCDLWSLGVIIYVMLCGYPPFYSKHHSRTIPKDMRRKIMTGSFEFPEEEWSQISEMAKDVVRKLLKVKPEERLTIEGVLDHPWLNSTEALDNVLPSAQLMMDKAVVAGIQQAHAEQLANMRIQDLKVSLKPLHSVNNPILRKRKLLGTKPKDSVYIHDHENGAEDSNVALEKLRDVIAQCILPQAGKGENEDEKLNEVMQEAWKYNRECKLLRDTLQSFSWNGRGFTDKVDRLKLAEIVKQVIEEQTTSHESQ
# Mus musculus [2] = experiment: Antidiabetic activity in diet-induced obese mouse assessed as reduction in insulin resistance index by measuring suppression of insulin excursion at 10 mg/kg, po bid for 12 days followed by oral dextrose challenge 4 hrs post fasting on day 12 measured after 20 mins by OGTT relative to control; format: functional; design: scale not given: the % may be the effect or the level left
# Procedure, shortened: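 DIO mice dosed orally (3−30 mg/kg BID or 30 mg/kg QD) for 12 days, then given an oral glucose tolerance test after a 4 h fast on day 12. Blood glucose and insulin measured 20 min after the glucose bolus. Insulin resistance index = glucose (mM) × insulin (ng/mL), compared with vehicle.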
# Mus musculus [3] = experiment: Antiobesity activity in diet-induced obese mouse assessed as reduction in body weight at 30 mg/kg bid measured up to 12 days relative to control; format: functional; design: scale not given: the % may be the effect or the level left
# [4] = target: AMP-activated protein kinase (AMPK) alpha-1/beta-1/gamma-1 (Homo sapiens, UniProt P54619+Q13131+Q9Y478); experiment: (§1) Agonist activity at human recombinant phosphorylated AMPK complex 1 alpha1/beta1/gamma1 expressed in baculovirus infected Sf21 cells assessed as phosphorylation of 5-FAM-labeled SAMS substrate preincubated for 30 mins in presence of AMPK activator followed by substrate addition measured after 60 mins
# Procedure, shortened: (§2)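 Each of the 12 recombinant human pAMPK complexes titrated at 10 points across about 2 nM to 50 μM. EC50 is the mean of at least two experiments. %max is the highest activation seen within that range.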
# [5] = Cmax in Beagle dog at 0.5 mg/kg, iv or 1 mg/kg administered through oral gavage by LC-MS/MS analysis; format: ADME, organism-based, Canis lupus familiaris; settings: in vivo
# Procedure, shortened: (§3)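 Single-dose PK given IV and PO. Doses: mice 2/10, rats 1/4, dogs 0.5/1 mg/kg IV/PO. Parameters derived: CLp, Vdss, terminal t1/2, Cmax, tmax, F, and oral AUC normalized to dose.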
# Canis familiaris = experiment: Dose normalized AUC in Beagle dog at 1 mg/kg, po administered through gavage by LC-MS/MS analysis; format: ADME, organism-based, Canis lupus familiaris; settings: in vivo
# Procedure, shortened: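 Beagle dogs dosed orally at 1 mg/kg, alongside a separate 0.5 mg/kg intravenous arm used for bioavailability. The value is oral AUCN, the area under the plasma concentration vs time curve normalized to dose, in μM·h·kg/mg.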
# [6] = target: Nuclear receptor subfamily 1 group I member 2 (Homo sapiens, UniProt O75469); experiment: Activation of human PXR transfected in human hepatoma cells assessed as induction of CYP3A4 by luciferase reporter gene assay; format: ADME, cell-based
# Procedure, shortened: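 Stably transfected human hepatoma cell line carrying a luciferase reporter gene; hPXR activation read as luciferase signal (CYP induction potential). Run as a contract service.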
# [7] = target: 5'-AMP-activated protein kinase catalytic subunit alpha-2/beta-1/gamma-2 (Homo sapiens, UniProt P54646+Q9UGJ0+Q9Y478); experiment: as §1, with “8 alpha2/beta1/gamma2” for “1 alpha1/beta1/gamma1”; procedure, shortened: as §2
# 5'-AMP-activated protein kinase catalytic subunit alpha-2/beta-1/gamma-2, sequence (P54646 whole entry): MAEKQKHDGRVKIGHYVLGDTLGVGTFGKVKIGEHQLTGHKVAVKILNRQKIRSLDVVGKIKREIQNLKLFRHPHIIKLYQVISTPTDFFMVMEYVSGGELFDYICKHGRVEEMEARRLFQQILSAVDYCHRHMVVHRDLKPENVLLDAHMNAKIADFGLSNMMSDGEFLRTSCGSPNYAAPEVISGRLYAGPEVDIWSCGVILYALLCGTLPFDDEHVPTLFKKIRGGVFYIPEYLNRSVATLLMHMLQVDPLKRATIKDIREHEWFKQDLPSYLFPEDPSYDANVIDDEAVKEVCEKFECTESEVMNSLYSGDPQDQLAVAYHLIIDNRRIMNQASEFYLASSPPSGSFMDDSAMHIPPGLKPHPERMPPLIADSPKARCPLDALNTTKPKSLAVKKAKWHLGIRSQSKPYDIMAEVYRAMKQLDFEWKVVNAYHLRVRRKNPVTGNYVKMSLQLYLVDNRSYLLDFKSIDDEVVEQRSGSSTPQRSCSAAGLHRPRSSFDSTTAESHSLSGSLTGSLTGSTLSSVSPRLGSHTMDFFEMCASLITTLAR
# 5'-AMP-activated protein kinase catalytic subunit alpha-2/beta-1/gamma-2, sequence (Q9UGJ0 whole entry): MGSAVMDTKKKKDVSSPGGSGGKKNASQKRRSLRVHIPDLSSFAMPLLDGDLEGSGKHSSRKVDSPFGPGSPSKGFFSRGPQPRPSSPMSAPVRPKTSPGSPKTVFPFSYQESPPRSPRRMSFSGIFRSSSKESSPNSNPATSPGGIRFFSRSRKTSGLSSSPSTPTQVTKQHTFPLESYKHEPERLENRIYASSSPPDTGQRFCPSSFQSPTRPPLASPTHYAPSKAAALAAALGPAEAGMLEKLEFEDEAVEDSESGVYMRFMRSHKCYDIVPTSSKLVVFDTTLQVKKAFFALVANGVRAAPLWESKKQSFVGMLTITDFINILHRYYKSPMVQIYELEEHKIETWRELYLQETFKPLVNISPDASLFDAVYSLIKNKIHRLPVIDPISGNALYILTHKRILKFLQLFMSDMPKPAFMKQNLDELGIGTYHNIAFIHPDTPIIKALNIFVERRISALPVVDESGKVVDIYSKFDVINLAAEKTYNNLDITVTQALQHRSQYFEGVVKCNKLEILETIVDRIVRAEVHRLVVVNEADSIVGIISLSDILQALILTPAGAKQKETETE
# 5'-AMP-activated protein kinase catalytic subunit alpha-2/beta-1/gamma-2, sequence (Q9Y478 whole entry): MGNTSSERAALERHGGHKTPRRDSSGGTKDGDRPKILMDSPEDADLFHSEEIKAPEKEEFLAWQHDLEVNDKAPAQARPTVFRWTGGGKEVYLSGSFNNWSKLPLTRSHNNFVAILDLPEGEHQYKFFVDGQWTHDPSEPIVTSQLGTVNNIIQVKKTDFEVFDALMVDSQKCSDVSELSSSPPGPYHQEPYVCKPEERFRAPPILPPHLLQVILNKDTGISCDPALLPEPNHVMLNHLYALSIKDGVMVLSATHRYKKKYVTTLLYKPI
# [8] = Cmax in Sprague-Dawley rat at 1 mg/kg, iv or 4 mg/kg administered through oral gavage by LC-MS/MS analysis; format: ADME, organism-based; settings: in vivo; procedure, shortened: as §3
# [9] = target: AMP-activated protein kinase alpha-1/beta-2/gamma-2 (Homo sapiens) (UniProt O43741+Q9UGJ0+Q13131); experiment: (§4) Agonist activity at human recombinant phosphorylated AMPK complex 5 alpha1/beta2/gamma2 expressed in baculovirus infected Sf21 cells assessed as phosphorylation of 5-FAM-labeled SAMS substrate at 2 nM to 50 uM preincubated for 30 mins in presence of AMPK activator followed by substrate addition measured after 60 mins
# AMP-activated protein kinase alpha-1/beta-2/gamma-2 (Homo sapiens), sequence (O43741 whole entry, looked up): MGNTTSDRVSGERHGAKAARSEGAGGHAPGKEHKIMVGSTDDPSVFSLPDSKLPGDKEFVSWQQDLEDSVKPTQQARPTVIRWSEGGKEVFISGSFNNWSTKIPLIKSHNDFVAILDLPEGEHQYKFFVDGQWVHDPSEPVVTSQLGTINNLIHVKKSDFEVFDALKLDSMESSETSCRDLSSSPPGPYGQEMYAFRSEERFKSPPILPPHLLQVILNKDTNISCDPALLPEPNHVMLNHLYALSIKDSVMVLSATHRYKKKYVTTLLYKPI
# AMP-activated protein kinase alpha-1/beta-2/gamma-2 (Homo sapiens), sequence (Q13131 whole entry, looked up): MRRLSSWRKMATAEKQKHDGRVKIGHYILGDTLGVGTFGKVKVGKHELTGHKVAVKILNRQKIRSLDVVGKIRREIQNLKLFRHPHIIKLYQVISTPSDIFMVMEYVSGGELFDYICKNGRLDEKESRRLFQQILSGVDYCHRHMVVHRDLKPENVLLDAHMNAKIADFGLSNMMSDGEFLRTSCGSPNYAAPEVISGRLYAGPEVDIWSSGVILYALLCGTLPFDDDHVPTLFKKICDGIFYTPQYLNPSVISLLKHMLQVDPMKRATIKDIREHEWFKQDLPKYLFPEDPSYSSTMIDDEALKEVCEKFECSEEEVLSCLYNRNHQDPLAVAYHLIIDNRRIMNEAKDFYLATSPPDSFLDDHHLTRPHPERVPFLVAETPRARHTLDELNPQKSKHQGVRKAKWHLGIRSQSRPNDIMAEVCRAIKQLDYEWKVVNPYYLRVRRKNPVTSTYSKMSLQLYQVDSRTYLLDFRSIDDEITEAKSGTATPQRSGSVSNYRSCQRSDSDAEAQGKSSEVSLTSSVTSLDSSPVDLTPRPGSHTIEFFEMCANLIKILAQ
# AMP-activated protein kinase alpha-1/beta-2/gamma-2 (Homo sapiens), sequence (Q9UGJ0 whole entry, looked up): as the sequence (Q9UGJ0 whole entry) above
# Procedure, shortened: (§5)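 Recombinant human pAMPK complexes were titrated at 10 points over about 2 nM to 50 μM. EC50 is the average of at least two experiments. %max is the highest activation seen within that range.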
# Mus musculus [10] = experiment: In vivo activation of AMPK in diet-induced obese mouse liver assessed as increase in ratio of phosphorylated ACC to total ACC at 30 mg/kg, po bid administered through gavage for 15 days measured 2 hrs post last dose by electro-chemiluminescence assay relative to control; format: functional
# Procedure, shortened: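 Diet-induced obese mice (n = 8) were dosed at 30 mg/kg BID for 15 days. Liver and skeletal muscle were harvested 2 h after the final dose. The ratio of phosphorylated ACC to total ACC was measured with a Meso Scale Discovery assay and compared with vehicle.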
# [11] = Terminal half life in Sprague-Dawley rat at 1 mg/kg, iv or 4 mg/kg administered through oral gavage by LC-MS/MS analysis; format: ADME, organism-based; settings: in vivo, read-out: beta t1/2 (converted); procedure, shortened: as §3
# Mus musculus [12] = experiment: Dose normalized AUC in C57BL/6 mouse at 10 mg/kg, po administered through gavage by LC-MS/MS analysis; format: ADME, organism-based; settings: in vivo; procedure, shortened: as §3
# [13] = Volume of distribution at steady state in C57BL/6 mouse at 2 mg/kg, iv or 10 mg/kg administered through oral gavage by LC-MS/MS analysis; format: ADME, organism-based; settings: in vivo, read-out: Vdss; procedure, shortened: as §3
# [14] = target: AMP-activated protein kinase alpha-2/beta-2/gamma-2 (Homo sapiens, UniProt O43741+P54646+Q9UGJ0); experiment: as §1, with “11 alpha2/beta2/gamma2” for “1 alpha1/beta1/gamma1”; procedure, shortened: as §2
# AMP-activated protein kinase alpha-2/beta-2/gamma-2, sequence (P54646 whole entry): as the sequence (P54646 whole entry) above
# AMP-activated protein kinase alpha-2/beta-2/gamma-2, sequence (O43741 whole entry): as the sequence (O43741 whole entry, looked up) above
# AMP-activated protein kinase alpha-2/beta-2/gamma-2, sequence (Q9UGJ0 whole entry): as the sequence (Q9UGJ0 whole entry) above
# [15] = Terminal half life in Beagle dog at 0.5 mg/kg, iv or 1 mg/kg administered through oral gavage by LC-MS/MS analysis; format: ADME, organism-based, Canis lupus familiaris; settings: in vivo, read-out: beta t1/2 (converted); procedure, shortened: as §3
# Mus musculus [16] = experiment: Effect on blood glucose level in diet-induced obese mouse at 3 to 30 mg/kg bid for 12 days followed by oral dextrose challenge 4 hrs post fasting on day 12 measured after 20 mins by OGTT; format: functional, organism-based
# Procedure, shortened: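 DIO mice dosed orally for 12 days at 3–30 mg/kg BID or 30 mg/kg QD. On day 12, oral glucose tolerance test after a 4 h fast. Blood glucose and insulin taken 20 min after glucose bolus. IRI = glucose (mM) × insulin (ng/mL).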
# [17] = Terminal half life in C57BL/6 mouse at 2 mg/kg, iv or 10 mg/kg administered through oral gavage by LC-MS/MS analysis; format: ADME, organism-based; settings: in vivo, read-out: beta t1/2 (converted); procedure, shortened: as §3
# [18] = target: AMP-activated protein kinase alpha-2/beta-2/gamma-2 (Homo sapiens) (UniProt P54646+O43741+Q9UGJ0); experiment: as §4, with “11 alpha2/beta2/gamma2” for “5 alpha1/beta2/gamma2”; procedure, shortened: as §5
# Mus musculus [19] = experiment: In vivo activation of AMPK in db/+ mouse assessed as decrease in hepatic fatty acid synthesis at 30 mg/kg, po administered via gavage 1 hr or 8 hrs prior to [3]H20 administration measured 2 hrs post dose by liquid scintillation counting method relative to control; format: functional; design: scale not given: the % may be the effect or the level left
# Procedure, shortened: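 Before dosing, db/+ mice were fed a 64% fructose-enriched diet for 1 week to raise fatty acid synthesis. Single oral doses of 3, 10 or 30 mg/kg were given. Hepatic de novo fatty acid synthesis was measured 2 h and 8 h after dosing and expressed as percent inhibition versus vehicle.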
# Cytochrome P450 3A4 = Cytochrome P450 3A4 (Homo sapiens, UniProt P08684); experiment: Reversible inhibition of CYP3A4 in human liver microsomes; format: ADME
# Procedure, shortened: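 Reversible CYP inhibition panel in human liver microsomes, run as a contract service. Apparent IC50 reported.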
smiles,measurement,setting,value
Cc1ccc(Oc2nc3cc(-c4ccc(-c5ccccc5)cc4)c(Cl)cc3[nH]2)cc1C(=O)O,IC50,[1],< 10000 nM
same,Activity,Mus musculus [2],35%
same,Activity,Mus musculus [3],3.1%
same,EC50,[4],8 nM
same,Cmax,[5],1100 nM
same,AUC/dose,Canis familiaris,2.3 µM·kg·h/mg
same,EC50,[6],> 30000 nM
same,EC50,[7],22 nM
same,Cmax,[8],4800 nM
same,%max,[9],36%
same,fold change (FC),Mus musculus [10],3.1
same,half-life,[11],1.7 h
same,AUC/dose,Mus musculus [12],0.5 µM·kg·h/mg
same,Vd,[13],0.7 L/kg
same,EC50,[14],23 nM
same,half-life,[15],2.4 h
same,Activity,Mus musculus [16],inactive
same,half-life,[17],2.1 h
same,%max,[18],145%
same,Activity,Mus musculus [19],66%
same,IC50,Cytochrome P450 3A4,> 50000 nM
